# hIAP block: human IAP inhibitors, primary screen, biochemical, luminescence, uHTS; inhibition, % at 10 µM; 0.12% of 330,000 active; purified IAP, CDP-Star luminescence, 30 min; Intestinal-type alkaline phosphatase (Homo sapiens), P09923;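 active = inhibition reaching a set limit with compound at 10 µM in the primary screen, cut at about 35% in these data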
# Target sequence (P09923 whole entry, looked up): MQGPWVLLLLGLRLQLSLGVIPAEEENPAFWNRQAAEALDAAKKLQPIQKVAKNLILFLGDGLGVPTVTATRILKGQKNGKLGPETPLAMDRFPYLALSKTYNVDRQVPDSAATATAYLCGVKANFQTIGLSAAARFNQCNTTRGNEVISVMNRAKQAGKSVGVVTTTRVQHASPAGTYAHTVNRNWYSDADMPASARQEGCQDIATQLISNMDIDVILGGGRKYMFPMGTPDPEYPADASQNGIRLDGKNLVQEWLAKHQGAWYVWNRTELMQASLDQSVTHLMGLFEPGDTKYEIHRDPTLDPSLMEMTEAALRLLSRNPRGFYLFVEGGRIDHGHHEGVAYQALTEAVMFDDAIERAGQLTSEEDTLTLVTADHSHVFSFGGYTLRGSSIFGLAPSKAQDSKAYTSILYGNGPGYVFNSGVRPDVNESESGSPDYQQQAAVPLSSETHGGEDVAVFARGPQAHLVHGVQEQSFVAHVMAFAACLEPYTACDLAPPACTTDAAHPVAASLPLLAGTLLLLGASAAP
# hIAP activ: human IAP activators, primary screen, biochemical, luminescence, uHTS; Intestinal-type alkaline phosphatase (Homo sapiens), P09923; purified human IAP, CDP-Star luminescence, 30 min; hits give high values; 1 = vehicle-only enzyme, 0 = enzyme-free background; activation factor at 10 µM; 0.16% of 330,000 active;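 active = activation factor of the enzyme at least 2-fold when tested at 20 µM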
# mIAP act: activators of mouse IAP, primary screen, biochemical, luminescence, uHTS | intestinal alkaline phosphatase [Mus musculus] | muIAP, CDP-Star luminescence, 30 min; hits give high values; 1 = vehicle-only enzyme signal, 0 = enzyme-free wells | activation factor at 10 µM | 0.24% of 330,000 active | AID 2805, 2010;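 active = activation factor of at least 2 at 20 µM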
#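 Assay system: mouse IAP enzyme; reagent: chemiluminescent substrate CDP-Star; dosing: test compounds delivered from DMSO solution; schedule: 30 min at room temperature; measured by: luminescence from enzymatic CDP-Star hydrolysis; controls: DMSO-only wells and no-enzyme negative control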
# bIAP activator: bovine intestinal alkaline phosphatase activators, primary screen, biochemical, bovine IAP, CDP-star luminescence. purified bovine IAP, 30 min; hits give high values; fold of DMSO-control signal, blank-subtracted. activation factor at 20 µM. 0.17% of 200,000 active. AID 1016, 2008;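 active = activation factor of 2 or more at 20 µM, a signal rise over negative controls twice the positive control's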
# mIAP block: inhibitors of mouse IAP, primary screen, biochemical, luminescence, uHTS. purified mouse IAP, CDP-Star luminescence, 30 min. inhibition, % at 10 µM. 0.2% of 330,000 active;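 active = inhibition of at least 40% at 10 µM in the primary screen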
# bIAP inhibitor: bovine intestinal alkaline phosphatase inhibitors, primary screen, selectivity assay for TNAP inhibitor project, biochemical, bovine IAP, CDP-star luminescence; alkaline phosphatase, intestinal [Bos taurus]; purified bovine IAP, 30 min; inhibition, % at 20 µM; 190,000 tested, under 10 active;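 active = over 50% inhibition of intestinal alkaline phosphatase at 20 µM in the single-dose screen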
#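 Assay system: bovine IAP enzyme; medium: DEA buffer 100 mM, pH 9.8, with MgCl2 1.0 mM, ZnCl2 0.02 mM; doses: 20 µM single dose; incubation: enzyme reaction for 30 min at room temperature; detection: CDP-star luminescence signal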
# hIAP act confirm: human IAP activators, confirmation, biochemical, luminescence, single concentration, uHTS hits. purified IAP, CDP-Star luminescence, 30 min; hits give low values. 10% of 880 active. shares compounds with hIAP activ. activation (%Activity, negative = activation), % at 8.3 µM. AID 434926, 2010;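 active = at least twofold enzyme activation in any of six single-dose repeats, which the averaged readout prints as negative percent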
# mIAP inh confirm: inhibitors of mouse IAP, confirmation, biochemical, luminescence, single concentration; purified mouse IAP, CDP-Star luminescence, 30 min; shares compounds with mIAP block; AID 434971, 2010; 4.7% of 11,000 active; inhibition, % at 10 µM;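 active = inhibition of at least 40% at 10 µM in either of the two replicates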
# A number is an active result; . = inactive; / = no result given. Shown are actives, neighbours in structure and some others; about 0.77% of the full set was active somewhere.
SMILES,hIAP block,hIAP activ,mIAP act,bIAP activator,mIAP block,bIAP inhibitor,hIAP act confirm,others
c1ccc(-c2nccc(-c3ccco3)n2)nc1,.,.,.,.,.,.,/,
COc1ccc(CCNC(=O)c2cc(-c3cc(Cl)ccc3O)n[nH]2)cc1OC,.,2.33,.,/,.,/,.,
CCn1c(C)nc2cc(C(=O)NNC(=S)Nc3ccc(Cl)cc3)ccc21,.,.,.,/,.,/,/,
CNC[C@H]1Oc2ccc(NC(=O)Nc3ccc(OC)cc3)cc2C(=O)N([C@@H](C)CO)C[C@H]1C,.,.,2.99,/,.,/,/,mIAP inh confirm=.
CCC1CCC(C(=O)NNC(=O)c2cc(-c3ccco3)[nH]n2)CC1 (stereo unspecified),.,2,.,.,55,.,.,mIAP inh confirm=60
COc1cc(/C=N/n2c(-c3n[nH]c4c3CCC4)n[nH]c2=S)cc(OC)c1O,.,.,.,/,.,/,/,
Cc1ccc(/C=C2\SC(=S)N(CC3CCCO3)C2=O)o1 (stereo unspecified),.,.,.,/,.,/,/,
O=C(Nc1ccc(Cl)cc1)c1nc[nH]c1C(=O)NCCCNC(=O)c1[nH]cnc1C(=O)Nc1ccc(Cl)cc1,.,2.05,.,/,.,/,.,
COc1ccccc1/C=C/CN1CCC(n2nccc2NC(=O)CCc2ccccc2)CC1,.,3.3,2.5,/,.,/,.,mIAP inh confirm=.
CCc1ccc2nc(Nc3nc(COC)cc(=O)[nH]3)nc(C)c2c1,.,2.11,.,.,.,.,.,
COc1cccc(NC(=O)Nc2ccncc2)c1,.,.,.,.,.,.,/,
CC(=O)c1ccc(N(C(=O)c2ccco2)C(C(=O)NC2CCCC2)c2cccs2)cc1 (stereo unspecified),.,.,.,/,.,/,/,
Cc1ccc(C(=O)Nc2ccc(S(=O)(=O)N3CCOCC3)cc2)cc1Br,.,.,.,/,.,/,/,
O=C(c1ccco1)N1CCN(c2nc(-c3ccc(F)cc3)cs2)CC1,.,2,.,.,.,.,.,
CCCN(CC(=O)Nc1ccccc1OC)C(=O)Cc1ccc2c(c1)CCC2,.,.,.,/,.,/,/,
O=C(CC(=O)c1ccccc1)Nc1ccccn1,42,.,.,/,.,/,.,
O=C(NCc1ccc(F)cc1)C1CCN(S(=O)(=O)c2ccc3c(c2)OCCCO3)CC1,.,.,.,.,.,.,/,
CCc1cc(Cn2nc(-c3ccccc3)cc2C(=O)NCc2cccc(Br)c2)on1,.,.,6.6,/,.,/,/,mIAP inh confirm=.
O=C(/C=C/c1ccc(O)c(O)c1)NC(=O)c1ccccc1O,57,.,.,/,48,/,.,mIAP inh confirm=59
Cc1cc2c(=O)n(C)c(SCC(=O)Nc3ccccc3C)nc2s1,.,.,.,/,.,/,/,
O=C(CNC(=S)N(CCCN1CCOCC1)Cc1cccs1)NC1CC1,.,.,.,.,.,.,/,
Cc1ccc(C)c(CNS(=O)(=O)c2c(C)[nH]c(C)c2C(=O)N2CCCCC2)c1,.,.,.,/,.,/,/,
O=C1/C(=C/c2ccc(O)c(O)c2)Oc2cc(O)ccc21,96,.,.,/,59,/,.,mIAP inh confirm=69
Cc1cccc(C)c1NCc1n[nH]c(=S)n1-c1ccccc1,.,.,.,.,.,.,/,
O=c1[nH]c(/C=C\c2ccc(O)c(O)c2)nc(O)c1[N+](=O)[O-],43,.,.,/,48,/,.,mIAP inh confirm=75
SMILES,hIAP block,hIAP activ,mIAP act,bIAP activator,mIAP block,bIAP inhibitor,hIAP act confirm,others
COc1ccccc1CN1CCC(n2nccc2NC(=O)CCCc2ccccc2)CC1,.,3.3,2,/,.,/,-112,mIAP inh confirm=.
Cn1cc(CN2CCC(C(=O)Nc3cccc(-c4cccc(F)c4)c3)CC2)cn1,.,2.5,2.3,/,.,/,.,mIAP inh confirm=.
Cc1cccc(CN2CCC(C(=O)Nc3cccc(-c4cccc(F)c4)c3)CC2)n1,.,.,.,/,.,/,/,
COc1ccc(C2=NOC(Cn3nc(-c4ccccc4)cc3C(=O)NCc3cccc(Br)c3)C2)cc1 (stereo unspecified),.,.,3.8,/,.,/,/,mIAP inh confirm=.
Cc1cc(C)nc(Nc2n[nH]c(COc3ccc4ccccc4c3)n2)n1,.,2.03,.,.,.,.,.,
COc1cc2c(cc1OC)CN(C(=O)c1ccc(Cl)c(S(=O)(=O)N3CCCC3)c1)CC2,.,.,.,/,.,/,/,
O=C(O)c1cc(-c2ccco2)[nH]n1,.,.,.,.,69,.,/,mIAP inh confirm=68
Cc1ccc(-c2[nH]ncc2C(=O)c2ccc(Br)cc2)c(O)c1,.,2.05,.,/,.,/,.,
CN(C(=O)CSc1ncccc1C(=O)O)c1ccccc1,36.0,.,.,.,.,.,.,
CC(C)(C)OC(=O)N1CCN(C(=O)c2[nH]cnc2C(=O)N[C@@H](Cc2ccccc2)C(=O)OCc2ccccc2)CC1,.,.,.,/,.,/,/,
O=C1CC(c2ccccc2)n2nc(NC(=O)c3ccccc3)nc2N1 (stereo unspecified),.,.,.,.,.,.,/,
CN(C1CCCCC1)S(=O)(=O)c1ccc(=S)[nH]c1,.,.,.,/,.,/,/,
O=C(NC1CCN(Cc2ccc(Cl)c(Cl)c2)CC1)c1ccccc1,.,.,.,/,.,/,/,
CN(C)c1ccc2nc3c(=O)[nH]c(=O)nc-3n(CC(O)C(O)C(O)CO)c2c1 (stereo unspecified),52,.,.,/,41,/,-87,mIAP inh confirm=46
O=C(NNC(=O)C1CCC1)c1cccc(Cl)c1,.,.,.,/,.,/,/,
CC(CN1CCC(n2nccc2NC(=O)CCCc2ccccc2)CC1)c1ccccc1 (stereo unspecified),.,2.04,.,/,.,/,.,
Cc1c(N2C(=O)/C(=C\c3ccccc3O)SC2=S)c(=O)n(-c2ccccc2)n1C,.,.,.,/,.,/,/,
CCc1nnc(NC(=O)CSc2nnc(C)c(=O)n2N)s1,46.5,.,.,/,.,/,.,
O=C(N/N=C/c1ccc(O)cc1O)C(=O)N/N=C/c1ccc(O)cc1O,.,2.3,.,/,54,/,.,mIAP inh confirm=67
Cc1ccc(C(C)NC(=S)NCc2ccc(F)cc2)cc1C (stereo unspecified),.,.,.,/,.,/,/,
CC(C)c1ccc(NC(=O)C2CC(=O)Nc3nc4ccccc4n32)cc1 (stereo unspecified),.,2.4,2.9,/,.,/,.,mIAP inh confirm=.
O=C(CSc1nc2ccccc2c(=O)n1-c1ccc(OC(F)F)cc1)NC1CC1,.,.,.,/,.,/,/,
Cc1nn(C(C)C)c(C)c1CN1CCC(C(=O)Nc2cccc(-c3cccc(F)c3)c2)CC1,.,11,4.7,/,.,/,.,mIAP inh confirm=.
